Reference: article PMC7717620 (Nucleosides, nucleotides & nucleic acids, 2019)
Entries after “also recorded” stand apart in the source; their conditions may differ.

Columns and labels:
[1] = test system: Huh-7 cells; test: intracellular metabolism in Huh-7 cells; type: in vitro ADME, human; conditions: Huh-7, 50 μM, 4 h
[2] = test system: HepG2 cells; test: intracellular metabolism in HepG2 cells; type: in vitro ADME, human; conditions: HepG2, 50 μM, 4 h
[3] = test system: primary mouse hepatocytes; test: intracellular metabolism in primary mouse hepatocytes; type: in vitro ADME; conditions: 50 μM, 4 h
[4] = test system: primary rat hepatocytes; test: intracellular metabolism in primary rat hepatocytes; type: in vitro ADME; conditions: 50 μM, 4 h
[5] = test system: primary dog hepatocytes; test: intracellular metabolism in primary dog hepatocytes; type: in vitro ADME; conditions: 50 μM, 4 h
[6] = test system: primary monkey hepatocytes; test: intracellular metabolism in primary monkey hepatocytes; type: in vitro ADME; conditions: 50 μM, 4 h
[7] = test system: primary human hepatocytes; test: intracellular metabolism in primary human hepatocytes; type: in vitro ADME; conditions: 50 μM, 4 h
[8] = test system: human cardiomyocytes; test: cellular accumulation and metabolism in human cardiomyocytes; type: in vitro ADME; conditions: 10 μM
[9] = test system: human cardiomyocytes; test: recording of human cardiomyocyte beating patterns; type: cell-based; conditions: for change in beating rate or rhythm of cardiomyocytes (observation): up to 48 h
[10] = test system: monkey heart and kidney; conditions: three weeks post a three-week dosing (week 6); cited from earlier work
[11] = test system: patients; conditions: of the 34 patients treated, phase IIb; cited from earlier work
[12] = test system: HCV genotype 1 b RNA replication; test: subgenomic HCV replicon system, inhibition of HCV RNA replication in Huh-7 cells; type: cell-based, hepatitis C virus; conditions: HCV genotype 1 b subgenomic replicon
In short: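 HCV genotype 1b subgenomic replicon in Huh-7 cells. HCV RNA and cellular ribosomal RNA were extracted and amplified, so replication and cytotoxicity were read in the same cells.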

[13] = all three concentrations (2, 10 and 50 μM)

## COc1nc(N)nc2c1ncn2[C@@H]1O[C@H](COP(=O)(N[C@@H](C)C(=O)OCC(C)(C)C)Oc2cccc3ccccc23)[C@@H](O)[C@@]1(C)O (stereo partly drawn) [BMS-986094, Neopentyl ((((2R,3R,4R,5R)-5-(2-amino-6-methoxy-9H-purin-9-yl)-3,4-dihydroxy-4-methyltetrahydrofuran-2-yl)methoxy)(naphthalen-1-yloxy)phosphoryl)-L-alaninate]
[1]
  Intracellular concentration: Prodrugs: 2,900 ± 358 pmol/10^6 cells
  parent prodrug level, times the level observed for DAPN-PD: 17 times
  parent prodrug level, times the level observed for IDX-184: 260 times
[2]
  Intracellular concentration: Prodrugs: 2,400 ± 9 pmol/10^6 cells
  parent prodrug level, times the level observed for DAPN-PD: 6 times
  parent prodrug level, times the level observed for IDX-184: 110 times
[3]
  Intracellular concentration: NTP (triphosphate of N): undetectable and BLOQ
  Intracellular concentration: Prodrugs: 880 ± 135 pmol/10^6 cells
[4]
  Intracellular concentration: Prodrugs: 52 pmol/10^6 cells
[5]
  Intracellular concentration: Prodrugs: 2,200 ± 68 pmol/10^6 cells
[6]
  Intracellular concentration: Prodrugs: 150 ± 19 pmol/10^6 cells
[7]
  Intracellular concentration: Prodrugs: 4,100 ± 569 pmol/10^6 cells
[8]; 4 h
  Intracellular concentration in human cardiomyocytes: NTP (triphosphate of N): BLOQ
  Intracellular concentration in human cardiomyocytes: Prodrugs: 800 ± 118 pmol/10^6 cells
[8]; 8 h
  Intracellular concentration in human cardiomyocytes: NTP (triphosphate of N): BLOQ
  Intracellular concentration in human cardiomyocytes: Prodrugs: 810 ± 80 pmol/10^6 cells
[8]; human cardiomyocytes, 4 h
  level of intact prodrug, fold higher than DAPN-PD: 11 fold
  level of intact prodrug, fold higher than IDX-184: 37 fold
[9]; 2 μM, 2 h
  Beating rate of human cardiomyocytes: 31.0 ± 0 beats/minute
[9]; 2 μM, 4 h
  Beating rate of human cardiomyocytes: 30.5 ± 0.7 beats/minute
[9]; 2 μM, 8 h
  Beating rate of human cardiomyocytes: 34.5 ± 0.7 beats/minute
[9]; 2 μM, 12 h
  Beating rate of human cardiomyocytes: 36.0 ± 0 beats/minute
[9]; 2 μM, 24 h
  Beating rate of human cardiomyocytes: 32.5 ± 0.7 beats/minute
[9]; 2 μM, 48 h
  Beating rate of human cardiomyocytes: 26.5 ± 0.7 beats/minute
[9]; 2 μM
  change in beating rate or rhythm of cardiomyocytes (observation): no clear change in beating rate or rhythm
[9]; 10 μM, 2 h
  Beating rate of human cardiomyocytes: 31.0 ± 0 beats/minute
[9]; 10 μM, 4 h
  Beating rate of human cardiomyocytes: 31.0 ± 0 beats/minute
[9]; 10 μM, 8 h
  Beating rate of human cardiomyocytes: 35.0 ± 0 beats/minute
[9]; 10 μM, 12 h
  Beating rate of human cardiomyocytes: 36.0 ± 0 beats/minute
[9]; 10 μM, 24 h
  Beating rate of human cardiomyocytes: 34.5 ± 0.7 beats/minute
[9]; 10 μM, 48 h
  Beating rate of human cardiomyocytes: 35.5 ± 2.1 beats/minute
[9]; 10 μM
  change in beating rate or rhythm of cardiomyocytes (observation): changes to both beat rate and rhythm were noted; also recorded: higher beating rates were observed starting from 12 h
[9]; 50 μM
  time until cardiomyocytes stopped beating: ≤ 2 h
[9]; 50 μM, 2 h
  Beating rate of human cardiomyocytes: 0 ± 0 beats/minute
[9]; 50 μM, 4 h
  Beating rate of human cardiomyocytes: 0 ± 0 beats/minute
[9]; 50 μM, 8 h
  Beating rate of human cardiomyocytes: 0 ± 0 beats/minute
[9]; 50 μM, 12 h
  Beating rate of human cardiomyocytes: 32.0 beats/minute
[9]; 50 μM, 24 h
  Beating rate of human cardiomyocytes: 34.0 ± 0 beats/minute
[9]; 50 μM, 48 h
  Beating rate of human cardiomyocytes: 0 ± 0 beats/minute
[9]; 50 μM, beating resumed briefly at 12 and 24 h
  rhythm of cardiomyocytes (observation): very unstable rhythm
[10]
  levels of 2’-C-Me-GTP in the heart and kidney: 2,610–4,280 ng/mL
[11]
  deaths: one death
  patients with some evidence of cardiac dysfunction: 14

## CC(C)(CO)C(=O)SCCOP(=O)(NCc1ccccc1)OC[C@H]1O[C@@H](n2cnc3c(=O)[nH]c(N)nc32)[C@](C)(O)[C@@H]1O (mixture of isomers) [IDX-184, S-(2-(((((2R,3R,4R,5R)-5-(2-Amino-6-oxo-1,6-dihydro-9H-purin-9-yl)-3,4-dihydroxy-4-methyltetrahydrofuran-2-yl)methoxy)(benzylamino)phosphoryl)oxy)ethyl) 3-hydroxy-2,2-dimethylpropanethioate]
[12]
  Replicon Huh-7 EC50: sub-micromolar
[1]
  Intracellular concentration: Prodrugs: 11 ± 1 pmol/10^6 cells
[2]
  Intracellular concentration: Prodrugs: 21 ± 1 pmol/10^6 cells
[3]
  Intracellular concentration: Prodrugs: 220 ± 3 pmol/10^6 cells
[4]
  Intracellular concentration: Prodrugs: 1,100 ± 471 pmol/10^6 cells
[5]
  Intracellular concentration: Prodrugs: 110 ± 2 pmol/10^6 cells
[6]
  Intracellular concentration: Prodrugs: 75 ± 3 pmol/10^6 cells
[7]
  Intracellular concentration: Prodrugs: 160 ± 18 pmol/10^6 cells
[8]; 4 h
  Intracellular concentration in human cardiomyocytes: Prodrugs: 21 ± 1 pmol/10^6 cells
[8]; 8 h
  Intracellular concentration in human cardiomyocytes: Prodrugs: 9.8 ± 1.4 pmol/10^6 cells
[8]; human cardiomyocytes, 8 h
  intact prodrug level, times lower than BMS-986094: 83 times
[9]; 2 μM, 2 h
  Beating rate of human cardiomyocytes: 32.0 ± 0 beats/minute
[9]; 2 μM, 4 h
  Beating rate of human cardiomyocytes: 31.5 ± 0.7 beats/minute
[9]; 2 μM, 8 h
  Beating rate of human cardiomyocytes: 37.0 ± 1.4 beats/minute
[9]; 2 μM, 12 h
  Beating rate of human cardiomyocytes: 36.0 ± 1.4 beats/minute
[9]; 2 μM, 24 h
  Beating rate of human cardiomyocytes: 32.5 ± 0.7 beats/minute
[9]; 2 μM, 48 h
  Beating rate of human cardiomyocytes: 24.0 ± 1.4 beats/minute
[9]; 10 μM, 2 h
  Beating rate of human cardiomyocytes: 30.0 ± 1.4 beats/minute
[9]; 10 μM, 4 h
  Beating rate of human cardiomyocytes: 30.0 ± 0 beats/minute
[9]; 10 μM, 8 h
  Beating rate of human cardiomyocytes: 34.0 ± 0 beats/minute
[9]; 10 μM, 12 h
  Beating rate of human cardiomyocytes: 34.0 ± 1.4 beats/minute
[9]; 10 μM, 24 h
  Beating rate of human cardiomyocytes: 31.0 ± 1.4 beats/minute
[9]; 10 μM, 48 h
  Beating rate of human cardiomyocytes: 25.0 ± 1.4 beats/minute
[9]; 50 μM, 2 h
  Beating rate of human cardiomyocytes: 33.0 ± 0 beats/minute
[9]; 50 μM, 4 h
  Beating rate of human cardiomyocytes: 31.5 ± 0.7 beats/minute
[9]; 50 μM, 8 h
  Beating rate of human cardiomyocytes: 34.5 ± 0.7 beats/minute
[9]; 50 μM, 12 h
  Beating rate of human cardiomyocytes: 34.5 ± 0.7 beats/minute
[9]; 50 μM, 24 h
  Beating rate of human cardiomyocytes: 34.5 ± 4.9 beats/minute
[9]; 50 μM, 48 h
  Beating rate of human cardiomyocytes: 27.5 ± 0.7 beats/minute
[9]; [13]
  change in beating rate or rhythm of cardiomyocytes (observation): no obvious beating rate change; also recorded: no apparent change in beating; also recorded: no apparent changes to beat rate or rhythm

## CC(C)OC(=O)[C@H](C)N[P@](=O)(OC[C@H]1O[C@@H](n2ccc(=O)[nH]c2=O)[C@](C)(F)[C@@H]1O)Oc1ccccc1 [Sofosbuvir, sofosbuvir]
[8]; 4 h
  Intracellular concentration in human cardiomyocytes: Prodrugs: 56 ± 3 pmol/10^6 cells
[8]; 8 h
  Intracellular concentration in human cardiomyocytes: Prodrugs: 42 ± 4 pmol/10^6 cells
[9]; 2 μM, 2 h
  Beating rate of human cardiomyocytes: 36.5 ± 2.1 beats/minute
[9]; 2 μM, 4 h
  Beating rate of human cardiomyocytes: 35.0 ± 1.4 beats/minute
[9]; 2 μM, 8 h
  Beating rate of human cardiomyocytes: 38.5 ± 0.7 beats/minute
[9]; 2 μM, 12 h
  Beating rate of human cardiomyocytes: 36.5 ± 0.7 beats/minute
[9]; 2 μM, 24 h
  Beating rate of human cardiomyocytes: 33.0 ± 0 beats/minute
[9]; 2 μM, 48 h
  Beating rate of human cardiomyocytes: 25.5 ± 0.7 beats/minute
[9]; 10 μM, 2 h
  Beating rate of human cardiomyocytes: 34.0 ± 1.4 beats/minute
[9]; 10 μM, 4 h
  Beating rate of human cardiomyocytes: 33.0 ± 1.4 beats/minute
[9]; 10 μM, 8 h
  Beating rate of human cardiomyocytes: 35.0 ± 1.4 beats/minute
[9]; 10 μM, 12 h
  Beating rate of human cardiomyocytes: 33.5 ± 0.7 beats/minute
[9]; 10 μM, 24 h
  Beating rate of human cardiomyocytes: 30.0 ± 0 beats/minute
[9]; 10 μM, 48 h
  Beating rate of human cardiomyocytes: 23.0 ± 0 beats/minute
[9]; 50 μM, 2 h
  Beating rate of human cardiomyocytes: 32.5 ± 0.7 beats/minute
[9]; 50 μM, 4 h
  Beating rate of human cardiomyocytes: 32.0 ± 0 beats/minute
[9]; 50 μM, 8 h
  Beating rate of human cardiomyocytes: 34.5 ± 0.7 beats/minute
[9]; 50 μM, 12 h
  Beating rate of human cardiomyocytes: 33.0 ± 1.4 beats/minute
[9]; 50 μM, 24 h
  Beating rate of human cardiomyocytes: 29.5 ± 0.7 beats/minute
[9]; 50 μM, 48 h
  Beating rate of human cardiomyocytes: 23.5 ± 0.7 beats/minute
[9]; [13]
  change in beating rate or rhythm of cardiomyocytes (observation): no apparent change in beating rate or rhythm
